# Columns and labels:
# [1] = target: Serine/threonine-protein kinase MAK (Homo sapiens) (UniProt P20794); experiment: Inhibition of MAK (unknown origin) assessed as enzyme activity at 1 uM preincubated for 20 mins followed by ATP addition and measured after 120 mins in presence of [33P-gamma] ATP by hotspot kinase assay relative to control; parameters: scale not given: the % may be the effect or the level left; conditions: time 140.0 min
# Summary of the method: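 Radiometric filter-binding kinase assay, buffer pH 7.5 with 10 mM MgCl2 and 1% DMSO. Compound tested at a single 1.0 μM, preincubated 20 min at 25 °C. Reaction started with ATP/[γ-33P]ATP at 10 μM final, run 120 min at 25 °C. Remaining % enzyme activity reported, n=2.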
# [2] = target: Cyclin-dependent kinase 2/cyclin E1 (Homo sapiens, UniProt P24941); experiment: Inhibition of CDK2/Cyclin E (unknown origin) preincubated for 20 mins followed by ATP addition and measured after 120 mins in presence of [33P-gamma] ATP by hotspot kinase assay; type: protein-complex assay
# Summary of the method: (§1)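 Radiometric filter-binding assay: kinase and substrate in 20 mM Hepes pH 7.5, 10 mM MgCl2, 1 mM EGTA, 0.02% Brij35, 0.02 mg/mL BSA, 0.1 mM Na3VO4, 2 mM DTT, 1% DMSO. Compound (top 1/10/27 μM, 3-fold serial dilutions) preincubated 20 min at 25 °C. ATP plus [γ-33P]ATP added to 10 μM final, reacted 120 min at 25 °C. IC50 from curve fit, duplicate mean.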
# [3] = AUC (0 to t) in ICR mouse at 2 mg/kg, iv measured up to 24 hrs by LC-MS/MS analysis; type: ADME, organism-based; parameters: route intravenous, dose 2 mg/kg, time <=24; conditions: in vivo
# NCI-N87 = experiment: Antiproliferative activity against human NCI-N87 cells assessed as inhibition of cell growth incubated for 72 hrs by Celltiter-Glo luminescent assay; type: functional, cell-based; conditions: NCI-N87, 72 h
# Summary of the method: (§2)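 Cells seeded in growth medium and held overnight at 37 °C; medium-only wells served as background. DMSO stocks were diluted in medium to 3× final and added; cells incubated 72 h at 37 °C, 5% CO2. Viability read by CellTiter-Glo luminescence after 60 min at room temperature. IC50 from curve fit, mean of duplicate.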
# [4] = Toxicity in BALB/c nude mouse xenografted with human MV4-11 cells assessed as body weight loss at 40 mg/kg, iv administered once daily for 21 days and measured 2 or 3 times per week; type: organism-based; conditions: in vivo, 504 h, time 21 day
# Summary of the method: (§3)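 Female BALB/c nude mice, six weeks old, with subcutaneous right-flank MV4-11 xenografts (5 million cells in PBS mixed 1:1 with Matrigel). Daily intravenous dosing started at tumour size 150–200 mm³, 6 mice per group, for 21 consecutive days. Vehicle was dimethylacetamide 20%/polyoxyethylated castor oil 40%/anhydrous ethanol 40%. Body weight was recorded two or three times weekly, and mortality was monitored throughout treatment.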
# [5] = target: Cyclin-dependent kinase 5/CDK5 activator 1 (Homo sapiens, UniProt Q00535); experiment: Inhibition of CDK5/p25 (unknown origin) preincubated for 20 mins followed by ATP addition and measured after 120 mins in presence of [33P-gamma] ATP by hotspot kinase assay; type: protein-complex assay; summary of the method: as §1
# Sequence of Cyclin-dependent kinase 5/CDK5 activator 1 (Q00535 whole entry): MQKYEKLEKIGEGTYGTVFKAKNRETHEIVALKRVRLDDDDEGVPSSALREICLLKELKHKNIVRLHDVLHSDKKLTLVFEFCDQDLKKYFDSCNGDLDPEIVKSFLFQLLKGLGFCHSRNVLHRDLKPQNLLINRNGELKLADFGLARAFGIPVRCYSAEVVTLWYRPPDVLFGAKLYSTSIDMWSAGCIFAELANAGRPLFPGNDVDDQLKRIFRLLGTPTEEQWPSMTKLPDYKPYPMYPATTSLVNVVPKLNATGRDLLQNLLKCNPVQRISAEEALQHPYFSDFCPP
# Sequence of Cyclin-dependent kinase 5/CDK5 activator 1 (Q15078 whole entry, further chain): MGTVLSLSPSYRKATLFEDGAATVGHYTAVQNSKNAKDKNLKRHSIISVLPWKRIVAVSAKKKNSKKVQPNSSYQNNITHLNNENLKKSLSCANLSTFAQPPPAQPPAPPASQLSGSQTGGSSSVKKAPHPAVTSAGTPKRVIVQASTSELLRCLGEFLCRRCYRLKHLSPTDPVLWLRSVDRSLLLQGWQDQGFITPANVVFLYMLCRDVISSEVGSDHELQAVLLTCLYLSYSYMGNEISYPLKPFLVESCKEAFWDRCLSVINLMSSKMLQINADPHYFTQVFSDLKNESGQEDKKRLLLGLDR
# [6] = Oral bioavailability in ICR mouse at 30 mg/kg measured up to 24 hrs by LC-MS/MS analysis; type: ADME, organism-based; conditions: in vivo
# Summary of the method: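 ICR mice (9 per route) received 30 mg/kg p.o. or 2.0 mg/kg i.v. Plasma was sampled to 24 h and analysed by LC-MS/MS. F (%) = AUC0-∞(oral)/AUC0-∞(iv) × dose(iv)/dose(oral) × 100.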
# HCT-116 = experiment: Antiproliferative activity against human HCT-116 cells assessed as inhibition of cell growth incubated for 72 hrs by Celltiter-Glo luminescent assay; type: functional, cell-based; conditions: HCT-116, 72 h; summary of the method: as §2
# MV4-11 [7] = experiment: Antitumor activity against human MV4-11 cells xenografted in iv dosed BALB/c nude mouse assessed as tumor growth inhibition administered once daily for 21 days and measured twice per week by vernier caliper method; type: functional, organism-based; conditions: dose 10-40 mg/kg, time 21.0 day
# [8] = Metabolic stability in dog liver microsomes assessed as half life at 1 uM incubated up to 60 mins in presence of NADPH by LC-MS/MS analysis; type: ADME, Canis lupus familiaris, Microsome
# Summary of the method: (§4)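 Liver microsomes (0.5 mg/mL) incubated at 37 °C with compound at 1.0 μM final, 3 mM MgCl2 and 1 mM NADPH in 100 mM PBS pH 7.4. Samples taken at 0, 5, 15, 30, 60 min; remaining parent measured by LC-MS/MS. k = −slope, T1/2 = 0.693/k, CLint = k/microsomal protein concentration. Midazolam served as control.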
# BXPC-3 = experiment: Antiproliferative activity against human BxPC3 cells assessed as inhibition of cell growth incubated for 72 hrs by Celltiter-Glo luminescent assay; type: functional, cell-based; conditions: BXPC-3, 72 h; summary of the method: as §2
# MIA PaCa-2 = experiment: Antiproliferative activity against human MIA PaCa-2 cells assessed as inhibition of cell growth incubated for 72 hrs by Celltiter-Glo luminescent assay; type: functional, cell-based; conditions: MIA PaCa-2, 72 h; summary of the method: as §2
# MDA-MB-231 = experiment: Antiproliferative activity against human MDA-MB-231 cells assessed as inhibition of cell growth incubated for 72 hrs by Celltiter-Glo luminescent assay; type: functional, cell-based; conditions: MDA-MB-231, 72 h; summary of the method: as §2
# [9] = Toxicity in BALB/c nude mouse xenografted with human MV4-11 cells assessed as mortality at 40 mg/kg, iv administered once daily for 21 days and measured 2 or 3 times per week; type: organism-based; conditions: in vivo, 504 h, time 21 day; summary of the method: as §3
# NCI-H460 = experiment: Antiproliferative activity against human NCI-H460 cells assessed as inhibition of cell growth incubated for 72 hrs by Celltiter-Glo luminescent assay; type: functional, cell-based; conditions: NCI-H460, 72 h; summary of the method: as §2
# [10] = target: Cyclin-dependent kinase 4/cyclin D1 (Homo sapiens, UniProt P11802); experiment: Inhibition of CDK4/Cyclin D1 (unknown origin) preincubated for 20 mins followed by ATP addition and measured after 120 mins in presence of [33P-gamma] ATP by hotspot kinase assay; type: protein-complex assay; summary of the method: as §1
# Sequence of Cyclin-dependent kinase 4/cyclin D1 (P11802 whole entry): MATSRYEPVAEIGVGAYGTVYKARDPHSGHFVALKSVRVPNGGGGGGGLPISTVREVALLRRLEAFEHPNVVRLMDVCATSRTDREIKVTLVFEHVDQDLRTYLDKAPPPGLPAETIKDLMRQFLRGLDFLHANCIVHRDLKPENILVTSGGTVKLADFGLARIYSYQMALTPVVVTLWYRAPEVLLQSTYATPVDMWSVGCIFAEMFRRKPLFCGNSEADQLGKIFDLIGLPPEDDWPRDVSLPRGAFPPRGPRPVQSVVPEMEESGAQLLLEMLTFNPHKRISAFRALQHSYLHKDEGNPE
# Sequence of Cyclin-dependent kinase 4/cyclin D1 (P24385 whole entry, further chain): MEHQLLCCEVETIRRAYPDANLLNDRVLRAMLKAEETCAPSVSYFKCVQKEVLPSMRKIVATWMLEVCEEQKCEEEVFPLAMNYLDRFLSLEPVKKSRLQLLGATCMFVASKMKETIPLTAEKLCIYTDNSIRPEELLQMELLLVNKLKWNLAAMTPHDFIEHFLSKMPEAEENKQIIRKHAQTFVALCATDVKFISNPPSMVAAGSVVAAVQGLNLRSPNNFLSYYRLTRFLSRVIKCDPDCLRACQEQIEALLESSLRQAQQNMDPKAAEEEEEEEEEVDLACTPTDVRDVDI
# MV4-11 [11] = experiment: Antitumor activity against human MV4-11 cells xenografted in Balb/c nude mouse assessed as reduction in tumor volume at 40 mg/kg, iv administered once daily for 21 days (reference value: 1.00 g); type: functional; conditions: time 21 day
# [12] = Metabolic stability in monkey liver microsomes assessed as intrinsic clearance at 1 uM incubated up to 60 mins in presence of NADPH by LC-MS/MS analysis; type: ADME, Macaca mulatta, Microsome; conditions: rhesus monkey, read-out: CLH; summary of the method: as §4
# CDK6/cyclin D3 = CDK6/cyclin D3 (Homo sapiens, UniProt Q00534); experiment: Inhibition of CDK6/Cyclin D3 (unknown origin) preincubated for 20 mins followed by ATP addition and measured after 120 mins in presence of [33P-gamma] ATP by hotspot kinase assay; type: protein-complex assay; summary of the method: as §1
# Sequence of CDK6/cyclin D3 (P30281 whole entry): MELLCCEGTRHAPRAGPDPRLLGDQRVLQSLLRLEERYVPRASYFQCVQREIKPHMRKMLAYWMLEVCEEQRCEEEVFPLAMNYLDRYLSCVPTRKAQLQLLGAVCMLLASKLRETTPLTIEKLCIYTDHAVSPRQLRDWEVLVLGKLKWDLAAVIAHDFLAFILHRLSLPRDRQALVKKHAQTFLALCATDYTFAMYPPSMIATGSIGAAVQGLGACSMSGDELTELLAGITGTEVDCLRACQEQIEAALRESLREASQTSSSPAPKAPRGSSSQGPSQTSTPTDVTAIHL
# Sequence of CDK6/cyclin D3 (Q00534 whole entry): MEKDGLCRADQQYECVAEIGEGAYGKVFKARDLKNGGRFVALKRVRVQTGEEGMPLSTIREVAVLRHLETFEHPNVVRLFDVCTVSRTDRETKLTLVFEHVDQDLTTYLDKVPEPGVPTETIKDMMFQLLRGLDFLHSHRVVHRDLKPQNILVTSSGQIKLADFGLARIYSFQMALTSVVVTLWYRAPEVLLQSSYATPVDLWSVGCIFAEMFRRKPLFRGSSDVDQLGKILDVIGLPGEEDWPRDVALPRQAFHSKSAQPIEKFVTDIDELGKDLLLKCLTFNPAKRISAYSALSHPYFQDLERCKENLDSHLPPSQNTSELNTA
# CDK3/Cyclin E = CDK3/Cyclin E (Homo sapiens, UniProt Q00526); experiment: Inhibition of CDK3/Cyclin E (unknown origin) preincubated for 20 mins followed by ATP addition and measured after 120 mins in presence of [33P-gamma] ATP by hotspot kinase assay; type: protein-complex assay; summary of the method: as §1
# Sequence of CDK3/Cyclin E (P24864 whole entry): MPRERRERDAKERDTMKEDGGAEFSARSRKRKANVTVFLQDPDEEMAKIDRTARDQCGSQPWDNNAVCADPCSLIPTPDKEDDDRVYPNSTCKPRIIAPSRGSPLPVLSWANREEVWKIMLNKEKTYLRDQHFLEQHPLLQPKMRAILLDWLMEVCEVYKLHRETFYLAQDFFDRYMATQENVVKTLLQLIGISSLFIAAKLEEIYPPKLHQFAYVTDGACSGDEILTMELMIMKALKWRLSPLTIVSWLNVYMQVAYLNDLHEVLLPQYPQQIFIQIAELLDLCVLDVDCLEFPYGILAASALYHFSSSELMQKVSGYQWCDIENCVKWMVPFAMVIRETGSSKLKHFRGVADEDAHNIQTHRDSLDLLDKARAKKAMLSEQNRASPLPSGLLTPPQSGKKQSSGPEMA
# Sequence of CDK3/Cyclin E (Q00526 whole entry): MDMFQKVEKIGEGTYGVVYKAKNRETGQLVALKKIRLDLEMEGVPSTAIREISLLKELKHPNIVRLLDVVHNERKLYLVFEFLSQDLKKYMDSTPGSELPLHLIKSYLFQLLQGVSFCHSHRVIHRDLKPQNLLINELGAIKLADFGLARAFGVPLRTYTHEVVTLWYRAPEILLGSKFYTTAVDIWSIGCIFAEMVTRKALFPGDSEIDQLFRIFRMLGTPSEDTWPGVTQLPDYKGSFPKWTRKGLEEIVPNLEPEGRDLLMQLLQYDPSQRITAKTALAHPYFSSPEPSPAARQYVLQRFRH
# Sequence of Serine/threonine-protein kinase MAK (Homo sapiens) (P20794 whole entry): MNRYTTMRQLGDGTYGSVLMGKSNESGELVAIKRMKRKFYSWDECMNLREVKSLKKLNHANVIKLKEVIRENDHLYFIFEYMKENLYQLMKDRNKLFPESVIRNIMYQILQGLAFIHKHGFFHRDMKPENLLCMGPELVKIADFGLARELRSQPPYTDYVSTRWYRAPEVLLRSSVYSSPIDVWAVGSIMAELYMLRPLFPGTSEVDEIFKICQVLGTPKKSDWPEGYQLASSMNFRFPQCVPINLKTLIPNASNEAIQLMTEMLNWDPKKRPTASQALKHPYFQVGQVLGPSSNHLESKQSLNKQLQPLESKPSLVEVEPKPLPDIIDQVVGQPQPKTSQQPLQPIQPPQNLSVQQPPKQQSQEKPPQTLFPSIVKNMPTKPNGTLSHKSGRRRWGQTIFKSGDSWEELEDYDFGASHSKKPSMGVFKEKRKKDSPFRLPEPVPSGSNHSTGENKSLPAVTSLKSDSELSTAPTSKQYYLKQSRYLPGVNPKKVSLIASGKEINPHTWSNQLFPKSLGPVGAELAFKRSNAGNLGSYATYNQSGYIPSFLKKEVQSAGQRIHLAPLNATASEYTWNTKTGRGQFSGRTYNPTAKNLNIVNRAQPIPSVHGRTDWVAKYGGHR
structure (smiles),measurement,setting,value
COc1cc(F)ccc1-c1nc(Nc2ccc3c(N4CCOCC4)c(C(C)=O)c(=O)oc3c2)ncc1F,Activity,[1],< 10%
same,IC50,[2],1.01 µM
same,AUC(0-t) at 24 h,[3],560 ng·h/mL
same,IC50,NCI-N87,0.6 µM
same,Activity,[4],Non-Toxic
same,IC50,[5],1.26 µM
same,bioavailability,[6],14.3%
same,IC50,HCT-116,0.28 µM
same,Activity,MV4-11 [7],Dose-dependent effect
same,half-life at 1 µM,[8],14 min
same,IC50,BXPC-3,0.08 µM
same,IC50,MIA PaCa-2,0.46 µM
same,IC50,MDA-MB-231,0.23 µM
same,Activity,[9],Non-Toxic
same,IC50,NCI-H460,0.64 µM
same,IC50,[10],0.471 µM
same,Activity,MV4-11 [11],0.18 g
same,microsomal CLint at 1 µM,[12],57.3 µL/min/mg
same,IC50,CDK6/cyclin D3,0.336 µM
same,IC50,CDK3/Cyclin E,1.51 µM

# — ChEMBL document CHEMBL4765336, “Discovery of coumarin derivatives as potent and selective cyclin-dependent kinase 9 (CDK9) inhibitors with high antitumour activity” (Eur J Med Chem, 2020)
